Laboratory results taken from PMC4042847 (Journal of the American Chemical Society, 2013).

Key:
SHV-1 β-lactamase = SHV-1 β-lactamase (Klebsiella pneumoniae, UniProt P0AD64); test: Steady-state inhibition kinetics with nitrocefin as indicator substrate; type: biochemical; details: for kobs react 30min: after a 30 min incubation of 1:90 enzyme:inhibitor ratio; for tn (24h): inhibitor:enzyme ratio decreasing activity by 95% after 24 h incubation
[1] = Spontaneous hydrolysis followed by UV difference spectroscopy; type: physicochemical; details: 3.5 μM in 10 mM PBS, pH 7.4
TEM-2 β-lactamase = details: cited from earlier work
PDC-3 β-lactamase = PDC-3 β-lactamase (Pseudomonas aeruginosa, UniProt P24735, T105A); test: IC50 and turnover number with nitrocefin; type: biochemical
ADC-7 β-lactamase = test: IC50, turnover number and timed inactivation with nitrocefin; type: biochemical
In short: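 Enzyme in 10 mM phosphate-buffered saline, pH 7.4, read by diode-array spectrophotometry with nitrocefin (Δε482 = 17,400 M−1cm−1) at 100 μM. IC50: initial velocities after 5 min enzyme–inhibitor pre-incubation. tn: 24 h incubation with increasing inhibitor, then residual activity assayed. Timed inactivation: I:E ratio set from tn; steady-state velocities at set time points over 45 min.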

OXA-24 β-lactamase = OXA-24 β-lactamase (Acinetobacter baumannii, UniProt Q8RLA6); test: IC50 and turnover number with nitrocefin; type: biochemical

Row | Compound | IC50 higher than clavulanate (SHV-1 β-lactamase; SHV-1) [fold] | IC50 higher than tazobactam (SHV-1 β-lactamase; SHV-1) [fold] | Ki greater than tazobactam and clavulanate (SHV-1 β-lactamase; SHV-1) | kobs react lower than clavulanate (SHV-1 β-lactamase; SHV-1) | kobs react lower than tazobactam (SHV-1 β-lactamase; SHV-1) [fold] | Ki (SHV-1 β-lactamase; SHV-1, Kiapp corrected for nitrocefin affinity (Km = 20 μM)) [nM] | IC50 (SHV-1 β-lactamase; SHV-1, NCF 100 μM, 5 min pre-incubation of enzyme with inhibitor) [nM] | kobs react 30min (SHV-1 β-lactamase; SHV-1) [s⁻¹] | tn (24h) (SHV-1 β-lactamase; SHV-1) | inactivation of SHV-1 in timed inactivation (SHV-1 β-lactamase; […] nM SHV-1 with 980 nM DCM-1-10 (I:E = 7:1), within 45 min) [%] | spontaneous rate of hydrolysis [1] [µM/s] | pseudo first order rate constant of spontaneous hydrolysis ([1]; absorbance at 228 nm) [s⁻¹] | inhibition of TEM-2 β-lactamase in words (TEM-2 β-lactamase) | IC50 (PDC-3 β-lactamase) [nM] | IC50 in words (PDC-3 β-lactamase) | timed inactivation of ADC-7 in words (ADC-7 β-lactamase; 100 nM ADC-7 with 4.5 μM DCM-1-10, I:E of 45:1) | IC50 (ADC-7 β-lactamase; ADC-7) [nM] | IC50 in words (ADC-7 β-lactamase; ADC-7) | IC50 (OXA-24 β-lactamase) [nM] | KI (SHV-1 β-lactamase; SHV-1, from fit of kobs versus inhibitor concentration) [nM]
1 | 7-(tert-butoxycarbonyl)methylidenecephalosporin sulfone [DCM-1-10] | 4 | 27 | about 166 fold | at least 333 fold | 67 | > 20000 | 800 ± 100 | 0.0006 ± 0.0001 | 7 | 95 | 0.0002 | 3e-05 | potent and specific inhibition | 740 ± 80 | submicromolar | rapid compared to SHV-1 | 130 ± 10 | submicromolar | > 100000 | 
2 | O=C(O)[C@H]1/C(=C/CO)O[C@@H]2CC(=O)N21 [Clavulanate, clavulanic acid, reference compound] |  |  |  |  |  |  |  | > 0.2 | 40 |  |  |  |  |  |  |  |  |  |  | 2600 ± 300
3 | C[C@]1(Cn2ccnn2)[C@H](C(=O)O)N2C(=O)C[C@H]2S1(=O)=O [Tazobactam, tazobactam, reference compound] |  |  |  |  |  |  |  | 0.040 ± 0.001 | 5 |  |  |  |  |  |  |  |  |  |  | 
